The text below walks through data of ChEMBL document CHEMBL1125427, “Synthesis of 3-(2-pyridylethyl)benzoxazolinone derivatives: potent analgesic and antiinflammatory compounds inhibiting prostaglandin E2” (1992).

Assay type in all cases: functional
Assay [1] relates to Mus musculus. The experiment in a line: The compound was evaluated for inhibition of edema induced by PGE at […]. The essentials: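 Mice, six per group, dosed orally at 100 mg/kg. After 60 min, PGE2 (20 μg/0.01 mL) was injected subcutaneously into the right hind paw plantar surface. Edema was measured with a dial thickness gauge and the effect expressed as percent inhibition.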

The subject of assay [2] is Mus musculus. In words: Intestinal ulcerogenic activity at a dose of 20 mg/kg. In short, it runs like this:
(§1)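 Fed animals were gavaged with compound on 3 consecutive days and killed 24 h after the last dose. Intestines were examined for ulcers. Read-out: ulcer incidence per group of 8 and lesion length (mm/mouse ± SE).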

For assay [3], the system named is Mus musculus. The experiment in a line: Intestinal ulcerogenic activity at a dose of 50 mg/kg: 8 mice were considered for the test. The essentials:
as §1

Assay [4] concerns Mus musculus. In words: Intestinal ulcerogenic activity at a dose of 20 mg/kg: 8 mice were considered for the test. In short, it runs like this:
as §1

For assay [5], the system named is Mus musculus. In words: Gastric ulcerogenic activity at a dose of 20 mg/kg. In short, it runs like this:
(§2)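 Mice fasted 24 h with water available. Compound in methyl cellulose vehicle given by oral gavage at 0.5 mL/100 g body weight. Animals were killed after 4 h and stomachs examined for lesions under a dissecting microscope. Read-out: ulcer incidence per group of 8 and lesion length (mm/mouse ± SE).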

The test system of assay [6] is Mus musculus. In words: Gastric ulcerogenic activity at a dose of 50 mg/kg. In short, it runs like this: as §2
The test system of assay [7] is Mus musculus. The experiment in a line: Intestinal ulcerogenic activity at a dose of 100 mg/kg: 8 mice were considered for the test. In short, it runs like this: as §1
Assay [8] deals with Mus musculus. The experiment in a line: Gastric ulcerogenic activity at a dose of 20 mg/kg: 8 mice were considered for the test. The essentials: as §2
The test system of assay [9] is Mus musculus. In words: Gastric ulcerogenic activity at a dose of 50 mg/kg: 8 mice were considered for the test. In short, it runs like this:
as §2

Assay [10] has as its system Mus musculus. In words: The compound was evaluated for inhibition of edema induced by arachidonic acid at 1 mg/mL. The essentials:
(§3)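 Mice, six per group, dosed orally at 100 mg/kg. After 60 min, 0.01 mL of phlogistic agent (arachidonic acid or bradykinin) was injected subcutaneously into the right hind paw plantar surface. Edema was measured by dial thickness gauge and the effect expressed as percent inhibition.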

The subject of assay [11] is Mus musculus. In words: Inhibitory activity against carrageenan induced paw edema in mice. More on the design: concentration or dose not given beside the values. (In general: The carrageenan paw model is a standard test of acute inflammation.)
Assay [12] concerns Mus musculus. The experiment in a line: Gastric ulcerogenic activity at a dose of 100 mg/kg: 8 mice were considered for the test. In short, it runs like this: as §2
The subject of assay [13] is Mus musculus. In words: Antiinflammatory activity against CPE in mice following peroral administration of 20 mg/kg. Particulars: route oral. In short, it runs like this: (§4)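 Female albino mice (22 ± 2 g), six per group, dosed orally. After 60 min, 0.01 mL of 2% carrageenan was injected subcutaneously into the right hind paw plantar surface. Edema was read with a dial thickness gauge 3 h later. ED50 was given in mg/kg po with 95% confidence limits.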

Assay [14] deals with Mus musculus. In words: Gastric ulcerogenic activity at a dose of 100 mg/kg. The essentials:
as §2

The species named for assay [15] is Mus musculus. The experiment in a line: Analgesic activity in mice. More on the design: concentration or dose not given beside the values. The essentials: (§5)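 Female albino mice (22 ± 2 g, local breed), groups of eight, dosed orally at 100 mg/kg as a suspension in 5% gum arabic syrup. After 1 h, 3% acetic acid was given ip at 300 mg/kg. Stretches were counted over 10 min, starting 5 min after injection. Percent activity = |n − n'|/n × 100 against syrup-only controls (n = 6).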

Assay [16] concerns Mus musculus. In words: The compound was evaluated for inhibition of edema induced by histamine at 10 mg/mL. In short, it runs like this: (§6)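 Female albino mice (22 ± 2 g, local breed), six per group, housed in eights with free food and water, acclimatised at least 2 days. Compound given orally at 100 mg/kg; 60 min later 0.01 mL of the phlogistic agent (histamine or serotonin) injected subcutaneously into the right hind paw plantar surface. Paw edema measured with a dial thickness gauge; effect expressed as percent inhibition.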

Assay [17] concerns Mus musculus. The experiment in a line: Intestinal ulcerogenic activity at a dose of 100 mg/kg. The essentials:
as §1

Assay [18] has as its system Mus musculus. In words: The compound was evaluated for inhibition of edema induced by bradykinin at 100 ug/mL. In short, it runs like this: as §3
For assay [19], the system named is Mus musculus. In words: The compound was evaluated for inhibition of edema induced by serotonin at 250 ug/mL. In short, it runs like this: as §6
Assay [20] deals with Mus musculus. In words: Intestinal ulcerogenic activity at a dose of 50 mg/kg. The essentials:
as §1

Assay [21] relates to Mus musculus. The experiment in a line: Gastric ulcerogenic activity at a dose of 300 mg/kg: group of 8 mice were considered for the test. In short, it runs like this: as §2
The test system of assay [22] is Mus musculus. The experiment in a line: Antiinflammatory activity against CPE in mice following peroral administration of 30 mg/kg. To be noted: route oral. The essentials: as §4
For assay [23], the system named is Mus musculus. The experiment in a line: Intestinal ulcerogenic activity at a dose of 100 mg/kg: group of 8 mice were considered for the test. In short, it runs like this:
as §1

Assay [24] deals with Mus musculus. In words: Gastric ulcerogenic activity at a dose of 30 mg/kg: group of 8 mice were considered for the test. In short, it runs like this:
as §2

Assay [25] deals with Mus musculus. The experiment in a line: Intestinal ulcerogenic activity at a dose of 30 mg/kg. The essentials: as §1
For assay [26], the system named is Mus musculus. In words: Intestinal ulcerogenic activity at a dose of 30 mg/kg: group of 8 mice were considered for the test. In short, it runs like this:
as §1

For assay [27], the system named is Mus musculus. In words: Intestinal ulcerogenic activity at a dose of 300 mg/kg: group of 8 mice were considered for the test. The essentials:
as §1

For assay [28], the system named is Mus musculus. The experiment in a line: Gastric ulcerogenic activity at a dose of 300 mg/kg. In short, it runs like this: as §2
Assay [29] deals with Mus musculus. In words: Gastric ulcerogenic activity at a dose of 100 mg/kg: group of 8 mice were considered for the test. The essentials:
as §2

For assay [30], the system named is Mus musculus. The experiment in a line: Gastric ulcerogenic activity at a dose of 30 mg/kg. The essentials:
as §2

Assay [31] concerns Mus musculus. In words: Intestinal ulcerogenic activity at a dose of 300 mg/kg. The essentials:
as §1

The species entered for assay [32] is Mus musculus. The experiment in a line: Analgesic activity in mice. In short, it runs like this: as §5

SMILES strings stand for the structures.

As a reminder, the Inhibition is the percentage by which the read-out fell short of the control. The ED50 is the dose at which the effect has come halfway, by size or by number of responders. Consider `O=c1oc2ccc(Cl)cc2n1CCc1ccncc1`, for which the Inhibition in the assay with Mus musculus [1] came to 68%; in the assay with Mus musculus [10] it was 51.2%; in the assay with Mus musculus [11], 68.5%; with Mus musculus [16], 11%; in the assay with Mus musculus [18], 9%; with Mus musculus [19], 13.1%. The Lesion length came to 0 mm mice-1 with Mus musculus [2]; 0 mm mice-1 in the assay with Mus musculus [5]; 0 mm mice-1 in the assay with Mus musculus [6]; 0.4 mm mice-1 with Mus musculus [14]; 0.15 mm mice-1 in the assay with Mus musculus [17]; 0 mm mice-1 with Mus musculus [20]. Moreover, the Ulcer incidence was determined as 0 number/group with Mus musculus [3]; 0 number/group in the assay with Mus musculus [4]; 0 number/group with Mus musculus [7]; 0 number/group in the assay on Mus musculus [8]; 0 number/group in the assay with Mus musculus [9]; 1 number/group in the assay on Mus musculus [12]. This molecule also registered an ED50 with Mus musculus [13] of 18.2 mg/kg. The molecule further yielded an Analgesic activity in the assay listed under Mus musculus [15] of 100%.
For the molecule `O=C(c1ccccc1Cl)c1cc2oc(=O)n(CCc3ccncc3)c2cc1Cl`, the Inhibition with Mus musculus [1] came out at 55%; in the assay with Mus musculus [10], 43%; in the assay on Mus musculus [11], 49.6%; with Mus musculus [16] it was 9.3%; in the assay on Mus musculus [18] it was 12%; in the assay with Mus musculus [19] it was 8.4%. In addition, the Ulcer incidence in the assay on Mus musculus [21] was 1 number/group; in the assay on Mus musculus [23] it was 0 number/group; with Mus musculus [24] it was 0 number/group; with Mus musculus [26] it was 0 number/group; in the assay with Mus musculus [27], 0 number/group; in the assay on Mus musculus [29], 0 number/group. Moreover, in the assay with Mus musculus [22], the ED50 came to 30 mg/kg. For the same molecule, the Lesion length was 0 mm mice-1 in the assay on Mus musculus [25]; 0 mm mice-1 in the assay with Mus musculus [14]; 0.4 mm mice-1 in the assay on Mus musculus [28]; 0 mm mice-1 in the assay on Mus musculus [17]; 0 mm mice-1 with Mus musculus [30]; 0.4 mm mice-1 in the assay with Mus musculus [31]. In the assay filed under Mus musculus [15], this molecule had an Analgesic activity of 92.61%.
The molecule `CC(=O)Oc1ccccc1C(=O)O` [ASPIRIN] had an Analgesic activity in the assay filed under Mus musculus [32] of 58.26%.
